# Bioassay records: PubChem, several laboratories
# NCF1 inh: p47phox (human) inhibition; P14598; p47phox/p22phox peptide binding, fluorescence polarization, 2 h; inhibition, % at 24.7 µM; 220,000 tested, 0.53% active;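 active means inhibition above about 30%, limit read from the data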;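 further: 0% = p47phox with labelled peptide and 100% = labelled peptide alone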
# Target sequence (P14598 whole entry, looked up): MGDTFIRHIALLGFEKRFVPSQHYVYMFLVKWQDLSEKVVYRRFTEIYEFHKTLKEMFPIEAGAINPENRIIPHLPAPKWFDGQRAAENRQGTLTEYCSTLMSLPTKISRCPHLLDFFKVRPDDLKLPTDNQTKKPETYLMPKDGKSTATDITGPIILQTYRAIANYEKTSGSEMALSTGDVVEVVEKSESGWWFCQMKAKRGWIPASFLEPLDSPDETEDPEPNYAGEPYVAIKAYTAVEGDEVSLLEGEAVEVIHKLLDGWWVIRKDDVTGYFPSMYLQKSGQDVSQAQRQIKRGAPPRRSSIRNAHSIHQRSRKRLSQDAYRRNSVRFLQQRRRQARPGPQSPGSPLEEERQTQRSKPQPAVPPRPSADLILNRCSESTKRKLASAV
# RAM inhibit: yeast RAM network inhibition; inhibition, % at 50 µM; S. cerevisiae dse1pr::URA3 reporter, 5-FOA growth OD615, 2 d; analog-sensitive cbk1-as2 kinase mutant strain; 190,000 tested, 1.8% active; AID 868;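 active means inhibition above a set limit, 3 SD over mean compound inhibition, cut at about 8.4% in these data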;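 further: 0% = DMSO-only wells with no growth and 100% = 10 µM 1-NA-PP1 full growth; inhibition rescues growth on 5-FOA so higher OD means more RAM inhibition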
# Dynein cargo inh: blocks dynein driven cargo transport along microtubules; 3617.4 mouse cells, GR-EGFP nuclear translocation imaging; test concentration mostly 20 µM; stimulated with dexamethasone, 1 µM; stronger effect = lower value; AID 1381; z-score, hits read low; 220,000 tested, 0.47% active;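 active means plate z-score of nuclear minus cytoplasmic receptor signal below a set negative limit, without overly bright fluorescence or cell loss, cut at about -3.5 in these data, passing the limit was not always enough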;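 further: z-score of nuclear minus cytoplasmic ring GR-EGFP intensity difference per well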
#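 Buffer or medium – tet-free medium with charcoal-stripped serum · Signal – automated 10x imaging of fixed Hoechst-stained cells · Also added – dexamethasone agonist, 1.0 µM final, for 30 min · Incubation – induction 48 h, compound 1 h, agonist 30 min · Read-out – GR-EGFP nuclear translocation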
# pCIP destab: compounds decreasing mouse p/CIP protein stability; Q05BA5; F442A p/CIP-EGFP cells, EGFP fluorescence, 16 h; decrease of EGFP signal, % at 10 µM; 290,000 tested, 0.01% active;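 active means EGFP signal decrease of at least 30% at 10 µM or well 3 SD below plate mean, unless failing retest; inactive means the rest, including hits failing retest or dose response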
# RAM efflux-def: RAM network inhibitors in efflux-deficient yeast | S. cerevisiae efflux-deficient reporter strain, 5-FOA growth OD615, 2 days | max inhibition, % | shares compounds with RAM inhibit | 1,200 tested, under 10 active; call rule not given here;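 further: plate controls were vehicle for no effect and reference inhibitor for full effect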
# Active calls of the source: *; / = no result given. An excerpt weighted towards active compounds, which were near 1.9% of everything screened.
SMILES,NCF1 inh,RAM inhibit,Dynein cargo inh,pCIP destab,RAM efflux-def
COc1cccc(CN(Cc2ccccc2F)S(=O)(=O)c2ccc(S(=O)(=O)NCc3ccccc3)cc2)c1,-11,18*,-0.92,-7,4
C=CCn1c(SCCC)nc2sc3c(c2c1=O)CCc1ccccc1-3,-17,15*,0.2,3,3
CC(/C=C1\SC(=S)N(NS(=O)(=O)c2ccc(C)cc2)C1=O)=C\c1ccccc1,-93,/,-0.054,1,/
COc1ccc(C(=O)/C=C/Nc2ccc(S(=O)(=O)Nc3ncccn3)cc2)cc1,-42,12*,-0.23,-2,6
CCCN(CCC)S(=O)(=O)c1ccc(N2CCCC2=O)c([N+](=O)[O-])c1,-8,4,-0.39,7,/
COc1ccc(CNC(=O)c2cccc(-c3ccc(C)c4ccccc34)n2)cc1,1,12*,1.3,-15,7
CC(C)OCCCNC(=O)c1c(N)n(/N=C/c2ccccn2)c2nc3ccccc3nc12,-10,12*,-0.66,-13,8
C=CCn1c(SCC(=O)Nc2ccccc2CC)nnc1-c1ccncc1,-7,1,0.023,-11,/
COc1cc(/C=C/C(=O)OCC(=O)Nc2ccccc2Sc2ccc(Cl)cc2)ccc1O,-8,15*,-0.38,-6,4
CC(C)NC(=S)n1cc(C(=O)c2cc(Cl)cc(Cl)c2O)cn1,/,/,/,-15,/
COc1ccccc1C1C(C(C)=O)=C(O)C(=O)N1c1ccc(O)cc1 (stereo not drawn),/,/,/,2,/
CC(C)CCn1c(=O)c(C(=O)N/N=C/c2cccc(F)c2)c(O)c2ccccc21,-8,0,-0.95,-5,/
Cc1cc(C)c2c(N)c(C(=O)c3ccccc3)oc2n1,-3,0,0.3,3,/
COc1ccc(CN(C)C(=O)c2cc(S(=O)(=O)Nc3ccccc3F)ccc2C)c(OC)c1,/,/,/,9,/
Nc1cc(C(=O)N2CCN(c3ccc([N+](=O)[O-])cc3)CC2)ccc1N1CC2CC(C1)c1cccc(=O)n1C2 (stereo not drawn),/,/,/,-15,/
O=C(CCCSc1ccccc1)Nc1nc(-c2ccco2)c(-c2ccco2)s1,-93,13*,0.28,-26,3
CN(CCC#N)S(=O)(=O)c1cc2c3c(c1)CCN3C(=O)CC2,/,/,/,-5,/
Cc1nn(Cc2ccccc2)c(Cl)c1C(=O)OCc1nnc(-c2ccccc2)o1,-14,16*,-0.089,-9,2
Cc1ccc(NC(=O)c2ccccc2F)cc1S(=O)(=O)N1CCCCCC1,-11,13*,1.2,4,2
CCOCCCNC(=O)c1cc(=O)n(Cc2cccc(C)c2)c2ccccc12,-14,12*,0.31,15,1
c1ccc(Nc2nc(NCc3ccco3)c3ccccc3n2)cc1,-33,/,0.51,-12,/
Cc1nc(NC(=O)CCc2ccccc2)sc1C,/,/,/,-20,/
CCOc1c(Cl)cc(C(=O)Nc2ccccc2-c2ccccc2)cc1Cl,-26,14*,-0.3,-14,5
Cc1cccc(N2CC(C(=O)Nc3nnc(SCc4cccnc4)s3)CC2=O)c1 (stereo not drawn),/,/,/,-12,/
Cc1nn(CCc2nn[nH]n2)c2nc(-c3ccc(C4CCCCC4)cc3)cc(C(F)(F)F)c12,-25,15*,2.4,-6,8
SMILES,NCF1 inh,RAM inhibit,Dynein cargo inh,pCIP destab,RAM efflux-def
CCCCN(C(=O)C(C)Oc1ccc(Br)cc1)c1c(N)n(Cc2ccccc2)c(=O)[nH]c1=O (stereo not drawn),/,/,/,-16,/
O=C(CSc1nnc(Cc2cccs2)n1Cc1ccco1)Nc1cc(Cl)cc(Cl)c1,-39,12*,-1,1,1
Cc1cc(C)nc(N2N=C(CSc3ccc(Cl)cc3)CC2=O)n1,-16,13*,-0.5,-2,1
C=CCSc1nnc(NC(=O)C23CC4CC(CC(NC(C)=O)(C4)C2)C3)s1,/,/,/,-17,/
CCCCNC(=S)N(C)/N=C/c1ccc(OCc2ccc(C(=O)OC)cc2)c(OC)c1,-9,14*,-0.32,8,7
CCNC(=O)CSc1nnc(-c2ccccc2Br)n1-c1cccc(C(F)(F)F)c1,4,12*,0.79,-4,16
COc1ccccc1-c1ccc(/C=C2/C=C(CC(C)C)OC2=O)o1,-25,14*,-1.3,-3,10
Cc1ccc(C(=O)N/C(=C\c2cccc([N+](=O)[O-])c2)C(=O)OCN2C(=O)c3ccccc3C2=O)cc1,19,2,-0.96,-5,/
NC(=O)/C=C\c1cn(-c2ccccc2)nc1-c1ccc2c(c1)OCCO2,-37,3,-0.25,-2,/
COc1cccc(C(=O)C2CN(c3ccccc3)CC2c2ccc(Cl)cc2)c1 (stereo not drawn),0,15*,1.9,12,6
COc1ccc(CNc2ncc(-c3ccc(Br)cc3)n2C)cc1OC,/,/,/,-4,/
CCOC(=O)c1cnc(SC)nc1Oc1cccc(NC(=O)c2ccc(C)cc2)c1,-3,18*,-0.71,-9,5
CSc1nc2ccccc2cc1/C=C(\C#N)c1cccc(C)c1,-5,13*,-2.9,-2,5
COCCCn1nnnc1SCC(=O)N1c2ccccc2CC1C (stereo not drawn),1,1,-0.61,-15,/
COc1ccc(/C=C2\SC(=O)N(CCC(=O)Nc3ccccc3)C2=O)cc1OC,11,13*,-0.55,0,2
Cc1ccccc1NC(=O)/C(C#N)=C/c1ccc(-c2ccc(Cl)c(C(=O)O)c2)o1,/,/,/,-19,/
COc1ccccc1CNC(=O)/C=C/c1ccc(S(=O)(=O)NCc2ccco2)cc1,-11,5,0.036,-9,/
Cc1ccc(-c2cc(C(=O)Nc3sc4c(c3C(=O)NCc3ccco3)CCC4)[nH]n2)c(O)c1,-9,4,-0.35,-19,/
COc1ccc(NC(=O)c2sccc2SCc2cccc(C(F)(F)F)c2)cc1,-3,16*,-0.23,-7,4
O=C(Nc1ccc(F)cc1)c1sccc1SCc1cccc(C(F)(F)F)c1,-3,14*,-1.5,-6,3
CC(=O)Nc1ccc(NC(=O)CCC(=O)OCC(=O)c2cccc([N+](=O)[O-])c2)cc1,-4,1,-0.16,10,/
CCCSC1=N/C(=C/c2ccsc2)C(=O)N1c1ccccc1,-19,12*,1,8,1
CCOC(=O)c1ccc(CN2Cc3ccccc3C2=O)cc1,/,/,/,2,/
Cc1ccc(S(=O)(=O)N2CCOCC2)cc1NC(=O)COC(=O)c1ccc2c(c1)OCCO2,-2,2,-0.24,4,/
O=C(CCCSc1nnc(SCCCC(=O)c2ccc(F)cc2)s1)c1ccc(F)cc1,-10,14*,0.74,2,4
CC1CCCC(NC(=O)COC(=O)CSc2ccc3ccccc3c2)C1C (stereo not drawn),-14,12*,0.018,3,3
Cc1cccc(/C=N/n2c(COc3ccccc3)n[nH]c2=S)c1,/,/,/,-4,/
C/C(N)=C(/C#N)C(=O)CSc1nc2ccccc2c(=O)n1-c1ccc(C)c(Cl)c1,-34,12*,0.75,-1,3
Cc1cccc2sc(NNC(=O)c3cc(-c4cccs4)nc4ccccc34)nc12,4,3,-0.2,6,/
CCCCC(=O)Nc1ccccc1C(=O)OCC(=O)c1ccc2c(c1)OCCO2,-10,13*,-0.01,-10,2
